In data set [1] the test system is MDA-MB-231. The data set can be described thus: Induction of mitochondrial membrane potential loss in human MDA-MB-231 cells cell population with mitochondrial membrane potential collapse by measuring green fluorescence at 17.3 uM incubated for 48 hrs by JC1 staining based flow cytometric analysis (reference value: 7.96%). Type of data set: functional. An outline of the steps:
(§1)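 MDA-MB-231 cells in DMEM/10% FBS exposed 48 h to 0, 8.6, 12.4 or 17.3 μM. Harvested cells stained with JC-1 for 15 min in the dark, then analysed by flow cytometry. Excitation 488 nm; green emission read at 525 nm, red at 590 nm. Output given as percent green-to-red fluorescence intensity ratio. Triplicate, mean ± SD.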
On the technique in general: Flow cytometry measures light scatter and fluorescence of single cells or particles in a stream.

The test system of data set [2] is MDA-MB-231. As to the kind of experiment: Induction of mitochondrial membrane potential loss in human MDA-MB-231 cells cell population with mitochondrial membrane potential collapse by measuring green fluorescence at 8.6 uM incubated for 48 hrs by JC1 staining based flow cytometric analysis (reference value: 7.96%). Type of data set: functional. In outline: as §1

Data set [3] has as its system RAW264.7. The data set can be described thus: Antiinflammatory activity in mouse RAW264.7 cells assessed as reduction in LPS-induced IL6 production at 0.8 to 3.1 uM preincubated with LPS for 24 hrs followed by compound addition and measured after 24 hrs by ELISA. The data set is classed as functional, cell-based. An outline of the steps:
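Murine RAW 264.7 macrophages, 1 × 10^5/well, 4 h settling, then LPS (1.0 μg/mL) for 24 h. Medium was swapped for test solutions (0.8–3.1 μM or 2.3–9.2 μM), or DXM 254.8 μM as positive control, for another 24 h. Secreted NO was measured by Griess assay; TNF-α and IL-6 by ELISA. Run in triplicate, mean ± SD.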

Data set [4] relates to RAW264.7. As to the kind of experiment: Antiinflammatory activity against LPS-activated mouse RAW264.7 cells assessed as reduction in TNFalpha mRNA expression at 3.1 uM preincubated with LPS for 24 hrs followed by compound addition and measured after 24 hrs by qRT-PCR analysis. The data set is classed as functional, cell-based. In outline:
(§2)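 RAW 264.7 cells (DMEM, 10% FBS, 37 °C, 5% CO2) seeded at 1 × 10^5/well and held 4 h. LPS 1.0 μg/mL was added for 24 h, then medium was replaced with test agent (0.8, 1.6, 3.1 μM or 2.3, 4.6, 9.2 μM) for 24 h. TNF-α and IL-6 transcripts were quantified by real-time qPCR against GAPDH. Triplicates, mean ± SD.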
(In general: In qPCR the cycle at which signal appears reflects the starting amount.)

In a further data set the test system is L02. As to the kind of experiment: Cytotoxicity against human LO2 cells assessed as reduction in cell viability at 6.2 to 30.9 uM incubated for 48 hrs by methylene blue assay. Type of data set: cell-based. The conditions noted are these: l02, 48 h. An outline of the steps: (§3)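 MDA-MB-231, MCF-7, HepG2 and LNCaP cells were grown in DMEM; HCT-116 and LO-2 in RPMI-1640; all with 10% FBS at 37 °C, 5% CO2. Cells seeded at 1.5 × 10^5 cells/mL and incubated overnight (~12 h), then exposed to 6.2–30.9 μM or 23.1–185.0 μM (final DMSO <0.1%) for 48 h. Read by methylene blue staining; viability = Abs treated/Abs untreated × 100%, triplicate.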

Data set [5] concerns MDA-MB-231. The data set can be described thus: Induction of apoptosis in human MDA-MB-231 cells assessed as late apoptotic cells at 17.3 uM incubated for 48 hrs by annexin V-FITC/PI based flow cytometric analysis (Rvb= 2.82%). Type of data set: functional.
Data set [6] concerns MDA-MB-231. The data set can be described thus: Induction of mitochondrial membrane potential loss in human MDA-MB-231 cells incubated for 48 hrs by JC1 staining based flow cytometric analysis. The data set is classed as functional, cell-based. An outline of the steps:
as §1

Data set [7] has as its system MDA-MB-231. As to the kind of experiment: Induction of apoptosis in human MDA-MB-231 cells assessed as viable cells at 17.3 uM incubated for 48 hrs by annexin V-FITC/PI based flow cytometric analysis (Rvb= 96.21%). The data set is classed as functional. The settings on record: MDA-MB-231, 48 h, read-out: Activity.
The test system of data set [8] is MDA-MB-231. As to the kind of experiment: Induction of cell cycle arrest in human MDA-MB-231 cells assessed as accumulation of cells at G0/G1 phase at 12.4 uM incubated for 48 hrs by PI/RNase staining based flow cytometric analysis (reference value: 50.4%). The data set is classed as functional. In outline: (§4)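 Cell-cycle analysis: MDA-MB-231 cells were preincubated 24 h, then treated with 8.6, 12.4 or 17.3 μM for 48 h. Cells were pelleted, fixed in 75% ethanol at −20 °C overnight, and stained with PI/RNase for 15 min in the dark at ambient temperature. About 10 000 cells per well were analyzed by flow cytometry for DNA content.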

Data set [9] deals with MDA-MB-231. As to the kind of experiment: Induction of cell cycle arrest in human MDA-MB-231 cells assessed as accumulation of cells at G2/M phase at 17.3 uM incubated for 48 hrs by PI/RNase staining based flow cytometric analysis (reference value: 10.4%). The data set is classed as functional. An outline of the steps: as §4
The subject of data set [10] is MDA-MB-231. The data set can be described thus: Induction of mitochondrial membrane potential loss in human MDA-MB-231 cells cell population with mitochondrial membrane potential collapse by measuring green fluorescence at 12.4 uM incubated for 48 hrs by JC1 staining based flow cytometric analysis (reference value: 7.96%). Type of data set: functional. In outline: as §1

In data set [11] the test system is MDA-MB-231. The data set can be described thus: Induction of cell cycle arrest in human MDA-MB-231 cells assessed as accumulation of cells at G0/G1 phase at 8.6 uM incubated for 48 hrs by PI/RNase staining based flow cytometric analysis (reference value: 50.4%). Type of data set: functional. An outline of the steps:
as §4

The test system of data set [12] is MDA-MB-231. As to the kind of experiment: Induction of mitochondrial membrane potential loss in human MDA-MB-231 cells assessed as cell population with intact mitochondrial membrane potential by measuring red fluorescence at 12.4 uM incubated for 48 hrs by JC1 staining based flow cytometric analysis (reference value: 92.04%). Type of data set: functional. In outline: as §1

Data set [13] has as its system MDA-MB-231. The data set can be described thus: Induction of cell cycle arrest in human MDA-MB-231 cells assessed as accumulation of cells at G2/M phase at 12.4 uM incubated for 48 hrs by PI/RNase staining based flow cytometric analysis (reference value: 10.4%). Type of data set: functional. In outline:
as §4

In data set [14] the test system is MDA-MB-231. As to the kind of experiment: Induction of apoptosis in human MDA-MB-231 cells assessed as increase in late apoptotic cells population incubated for 48 hrs by annexin V-FITC/PI based flow cytometric analysis. Type of data set: functional, cell-based.
Data set [15] concerns RAW264.7. The data set can be described thus: Inhibition of nitric oxide production in mouse RAW264.7 cells at 0.8 to 3.1 uM measured after 24 hrs by griess reagent based assay. The data set is classed as functional, cell-based. In general terms: Griess reagent forms a coloured azo dye with nitrite.
In data set [16] the test system is MDA-MB-231. As to the kind of experiment: Induction of cell cycle arrest in human MDA-MB-231 cells assessed as accumulation of cells at G2/M phase at 8.6 uM incubated for 48 hrs by PI/RNase staining based flow cytometric analysis (reference value: 10.4%). Type of data set: functional. In outline:
as §4

Data set [17] deals with MDA-MB-231. The data set can be described thus: Antiproliferative activity against human MDA-MB-231 cells assessed as cell viability at 17.3 uM incubated for 48 hrs by methylene blue assay relative to control. The data set is classed as functional. The conditions noted are these: MDA-MB-231, 48 h, read-out: Activity. In outline: as §3
Data set [18] concerns MDA-MB-231. The data set can be described thus: Induction of apoptosis in human MDA-MB-231 cells assessed as viable cells at 8.6 uM incubated for 48 hrs by annexin V-FITC/PI based flow cytometric analysis (Rvb= 96.21%). Type of data set: functional. The conditions noted are these: MDA-MB-231, 48 h, read-out: Activity.
Another data set concerns HCT-116. As to the kind of experiment: Antiproliferative activity against human HCT116 cells assessed as cell viability at >34.6 uM incubated for 48 hrs by methylene blue assay relative to control. The data set is classed as functional. An outline of the steps:
as §3

Data set [19] deals with RAW264.7. The data set can be described thus: Antiinflammatory activity against LPS-activated mouse RAW264.7 cells assessed as reduction in IL6 mRNA expression at 3.1 uM preincubated with LPS for 24 hrs followed by compound addition and measured after 24 hrs by qRT-PCR analysis. The data set is classed as functional, cell-based. An outline of the steps:
as §2

For data set [20], the system named is MDA-MB-231. As to the kind of experiment: Induction of apoptosis in human MDA-MB-231 cells assessed as early apoptotic cells at 17.3 uM incubated for 48 hrs by annexin V-FITC/PI based flow cytometric analysis (Rvb= 0.24%). The data set is classed as functional.

The source made the active and inactive calls. The calls are words filed in the database; no cut-off is given here.

As to `CC(C)=CCc1c2c(c(O)c3c(=O)cc(-c4ccc(O)cc4)oc13)C=CC(C)(C)O2` [LAXIFOLIN], the Activity was 26.75% in the data set with MDA-MB-231 [1]; 16.49% in the data set on MDA-MB-231 [2]; “Non-Toxic” in the data set on L02; 24.55% in the data set with MDA-MB-231 [5]; “Dose-dependent effect” in the data set with MDA-MB-231 [6]; 60.2% in the data set with MDA-MB-231 [8]. In addition, the Activity was 9.87% in the data set on MDA-MB-231 [9]; 15.7% with MDA-MB-231 [10]; 59.5% in the data set on MDA-MB-231 [11]; 84.3% in the data set with MDA-MB-231 [12]; 11.6% in the data set with MDA-MB-231 [13]; “Dose-dependent effect” in the data set with MDA-MB-231 [14]. Further, the Activity was determined as 11% with MDA-MB-231 [16], 20% in the data set on HCT-116 and 0.96% in the data set on MDA-MB-231 [20]. Moreover, the outcome in the data set with RAW264.7 [3], in the data set on RAW264.7 [4] and in the data set on RAW264.7 [19] was Active. In addition, the viability at 17.3 µM came to 68.9% with MDA-MB-231 [7] and 20% with MDA-MB-231 [17]. In addition, the inhibition entry with RAW264.7 [15] was “Active”. Besides, in the data set on MDA-MB-231 [18], the viability at 8.6 µM was found to be 88.3%.

(Values after ChEMBL document CHEMBL4414566, “Cytotoxicity and Anti-inflammatory Properties of Apigenin-Derived Isolaxifolin” (J Nat Prod, 2019).)
